Series [1] deals with Human immunodeficiency virus type 1 protease (Human immunodeficiency virus 1, UniProt Q72874). The series can be described thus: (§1) Tested for inhibition of HIV protease. Put shortly: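 Ki measured against a tandemly linked (single-chain) HIV protease construct, used because the native dimeric enzyme dissociates at low enzyme concentration.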
For series [2], the target named is Human immunodeficiency virus type 1 protease (Human immunodeficiency virus 1) (UniProt Q72874). Described as §1.
Series [3] concerns the target Human immunodeficiency virus 1. Description: Tested for antiviral activity in HIV-1 IIIB-infected H9 cells.
Series [4] can be described thus: Volume distribution of compound reported after 5 mg/kg i.v. dose in rat. Further details: dose 5 mg/kg, route intravenous. Format: ADME, organism-based. Particulars: in vivo, iv, read-out: Vss. The essentials:
(§2)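 Rats (n = 3) dosed intravenously at 5 mg/kg in 10% propylene glycol with 22.5% (hydroxypropyl)-β-cyclodextrin (2 mg/g formulation). Blood levels followed over time to derive total clearance and steady-state volume.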

The target in another series is T1, Cathepsin E (Homo sapiens, UniProt P14091).
T1 sequence (P14091 whole entry): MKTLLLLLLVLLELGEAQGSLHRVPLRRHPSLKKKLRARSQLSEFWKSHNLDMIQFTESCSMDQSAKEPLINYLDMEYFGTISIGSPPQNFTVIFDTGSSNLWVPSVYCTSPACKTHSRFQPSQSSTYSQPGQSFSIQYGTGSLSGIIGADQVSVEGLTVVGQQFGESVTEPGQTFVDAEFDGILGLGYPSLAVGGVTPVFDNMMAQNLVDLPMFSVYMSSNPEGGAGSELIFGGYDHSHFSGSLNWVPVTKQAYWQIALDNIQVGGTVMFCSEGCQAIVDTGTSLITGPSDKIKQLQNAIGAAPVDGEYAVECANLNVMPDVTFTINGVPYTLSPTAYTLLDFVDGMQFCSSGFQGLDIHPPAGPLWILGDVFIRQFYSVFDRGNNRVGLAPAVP
The series can be described thus: Compound was tested for inhibition human Cathepsin E.

In the next series the target is Cathepsin D (Homo sapiens, UniProt P07339). The series can be described thus: Compound was tested for inhibition human Cathepsin D.
Series [5] can be described thus: Oral bioavailability of compound reported after 5 mg/kg i.v. dose in rat. Format: ADME, organism-based. To be noted: in vivo, 10 mg/kg, in the assay text read “after 10 mg/kg oral dose” for “after 5 mg/kg i.v. dose”. Put shortly:
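Rats given 10 mg/kg orally (n = 9) in 0.01 M sodium hydroxide, pH 10, at 2 mg/g, and 5 mg/kg intravenously (n = 3) in 10% propylene glycol/22.5% hydroxypropyl-β-cyclodextrin. Time-course blood levels compared; F calculated relative to the intravenous dose.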

Series [6] addresses Human immunodeficiency virus type 1 protease (Human immunodeficiency virus 1, UniProt Q72874, L33I/L63I/Q7K). The series can be described thus: Compound was tested for inhibition of HIV protease triple mutant (Q7K/L33I/L63I).
A further series in a line: in vivo. Particulars: rat, plasma, iv, 5 mg/kg.
Series [7] is described as follows: Totla clearance of compound reported after 5 mg/kg i.v. dose in rat. The class given is ADME, organism-based. Further details: dose 5 mg/kg, route intravenous. Particulars: in vivo, iv, read-out: CLtotal (converted). The essentials:
as §2

A further series deals with Pepsin A (Homo sapiens, UniProt P0DJD9). The series can be described thus: Inhibition of human pepsin.
For series [8], the target named is Human immunodeficiency virus type 1 protease (Human immunodeficiency virus 1) (UniProt Q72874). The series can be described thus: Compound was tested for inhibition of HIV protease in AZT Resistant HIV-1 clinical isolates in primary PBMC. Put shortly:
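A panel of 10 AZT-resistant HIV-1 clinical isolates was grown in primary PBMC using a standardized PBMC drug-susceptibility assay.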

For series [9], the system named is Human immunodeficiency virus type 1 protease (Human immunodeficiency virus 1), Q72874 [Q7K,L33I,L63I].

This note sets out measurements from ChEMBL document CHEMBL1129746, “Structure-based design of HIV protease inhibitors: sulfonamide-containing 5,6-dihydro-4-hydroxy-2-pyrones as non-peptidic inhibitors” (J Med Chem, 1996).

Some results are limits rather than exact numbers.

Chain of Cathepsin D (P07339 65-162 limits assumed): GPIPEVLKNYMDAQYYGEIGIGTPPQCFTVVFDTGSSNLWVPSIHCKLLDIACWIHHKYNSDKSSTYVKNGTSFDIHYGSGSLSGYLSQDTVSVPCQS
Chain of Cathepsin D (P07339 169-412 limits assumed): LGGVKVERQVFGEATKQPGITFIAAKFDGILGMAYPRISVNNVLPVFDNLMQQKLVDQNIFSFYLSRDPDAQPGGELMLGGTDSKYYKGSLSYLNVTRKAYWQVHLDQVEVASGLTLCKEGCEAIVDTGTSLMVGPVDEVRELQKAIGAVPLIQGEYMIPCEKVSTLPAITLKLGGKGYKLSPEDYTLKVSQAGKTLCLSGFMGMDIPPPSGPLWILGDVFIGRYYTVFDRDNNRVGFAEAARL
Chain of Pepsin A (P0DJD9 whole entry): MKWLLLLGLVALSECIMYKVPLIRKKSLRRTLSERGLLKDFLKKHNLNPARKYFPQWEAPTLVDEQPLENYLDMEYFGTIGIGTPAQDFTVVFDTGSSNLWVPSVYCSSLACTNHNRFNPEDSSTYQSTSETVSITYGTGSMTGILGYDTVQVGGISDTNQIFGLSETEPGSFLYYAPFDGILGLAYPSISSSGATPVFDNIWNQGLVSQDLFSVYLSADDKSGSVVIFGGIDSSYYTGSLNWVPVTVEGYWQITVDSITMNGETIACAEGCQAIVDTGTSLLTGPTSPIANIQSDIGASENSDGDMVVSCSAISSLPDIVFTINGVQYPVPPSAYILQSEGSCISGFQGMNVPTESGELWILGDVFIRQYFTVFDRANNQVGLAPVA

In general, Ki refers to a measure of affinity in units of concentration, obtained from inhibition or displacement. A low value points to higher affinity. One may read the IC90 as the point of the concentration-response curve where the effect stands at 90%. Lower therefore signals an effect from little substance. Turning to `CCC[C@@]1(CCc2ccccc2)CC(O)=C([C@H](CC)c2cccc(NS(=O)(=O)c3ccc(C#N)cn3)c2)C(=O)O1`, in [1], affinity was put at a Ki of 0.007 nM. Moreover, the 90% effect level in series [2] (IC90) was put at 260 nM.
A word on the IC50: it is the point on the concentration scale where inhibition reaches its midpoint. Higher therefore signals a need for much substance. `CCC[C@]1(CCc2ccccc2)CC(=O)C([C@@H](CC)c2cccc(NS(=O)(=O)c3cn(C)cn3)c2)=C(O)O1` (stereo in doubt; Vb) [listing 1 of 2 here] displayed an IC50 in [3] of 130 nM. Moreover, in [1], the Ki came out at 0.06 nM.
In series [3], `CCC(Cc1ccccc1)c1cc(O)c(C(CC)c2ccccc2)c(=O)o1` (configuration not stated) registered an IC50 of 3000 nM.
With `CCCC1(CCc2ccccc2)CC(=O)C(C(CC)c2cccc(NS(=O)(=O)c3cccc4cccnc34)c2)=C(O)O1` (configuration not stated), in series [1], the affinity corresponds to a Ki of 3 nM. The compound further came in with an IC90 in series [2] of 3000 nM.
In series [3], `CCC[C@]1(CCc2ccccc2)CC(=O)C([C@H](CC)c2cccc(NS(=O)(=O)c3ccc(C(F)(F)F)cn3)c2)=C(O)O1` showed an IC50 of 140 nM. Further, the inhibitory constant (Ki) in series [1] was found to be 0.018 nM. Moreover, the 90% effect level in series [2] (IC90) was put at 840 nM.
For the compound `CCCC1(CCc2ccccc2)C=c2oc(=O)c(C(CC)c3ccccc3)c(O)c2=CC1` (configuration not stated), the Ki in [1] was determined as 35 nM.
For `CCC[C@]1(CCc2ccccc2)CC(=O)C([C@@H](CC)c2cccc(NS(=O)(=O)c3cn(C)cn3)c2)=C(O)O1` (stereo in doubt; Va) [listing 1 of 2 here], in series [3], the IC50 stood at 580 nM. Further, affinity in [1] was put at a Ki of 0.12 nM.
In turn, `CCC[C@]1(CCc2ccccc2)CC(=O)C([C@@H](CC)c2cccc(NS(=O)(=O)c3cn(C)cn3)c2)=C(O)O1` (stereo in doubt; Vd) [listing 1 of 2 here] showed an IC90 in series [2] of more than 1000 nM.
`CCC[C@]1(CCc2ccccc2)CC(=O)C([C@H](CC)c2cccc(NS(=O)(=O)c3ccc(C#N)cn3)c2)=C(O)O1` yielded a half-inhibitory concentration (IC50) in series [3] of 490 nM. This compound came in with an inhibitory constant (Ki) in [1] of 0.1 nM. This compound yielded a concentration for an effect of 90% (IC90) in series [2] of 1000 nM.
In turn, `CCCC1(CCc2ccccc2)CC(=O)C(C(CC)c2cccc(NS(=O)(=O)c3ccccc3)c2)=C(O)O1` (configuration not stated) showed an inhibitory constant (Ki) in series [1] of 17 nM. In addition, the 90% effect level in [2] (IC90) was put at 7300 nM.
As to `CCC[C@@]1(CCc2ccccc2)CC(=O)C([C@@H](CC)c2cccc(NS(=O)(=O)c3ccc(C(F)(F)F)cn3)c2)=C(O)O1` (stereo in doubt; form 1) [listing 1 of 2 here], in series [2], the IC90 was 3000 nM.
Consider `CCC[C@@]1(CCc2ccccc2)CC(=O)C([C@@H](CC)c2cccc(NS(=O)(=O)c3ccc(C(F)(F)F)cn3)c2)=C(O)O1` (stereo in doubt; form 1) [listing 2 of 2 here], for which, in series [1], the inhibition constant Ki stood at 0.22 nM.
Turning to `CCC[C@]1(CCc2ccccc2)CC(=O)C([C@@H](CC)c2cccc(NS(=O)(=O)c3cn(C)cn3)c2)=C(O)O1` (stereo in doubt; Vc) [listing 1 of 2 here], the concentration for an effect of 90% (IC90) in series [2] was more than 1000 nM.
`CCC[C@]1(CCc2ccccc2)CC(=O)C([C@@H](CC)c2cccc(NS(=O)(=O)c3ccc(C#N)cn3)c2)=C(O)O1`: in series [3], the IC50 is more than 1000 nM. In series [1], this compound displayed a Ki of 0.12 nM. Besides, in [2], the concentration for an effect of 90% (IC90) was more than 1000 nM.
As to `CCC[C@]1(CCc2ccccc2)CC(=O)C([C@@H](CC)c2cccc(NS(=O)(=O)c3cn(C)cn3)c2)=C(O)O1` (stereo in doubt; Va) [listing 2 of 2 here], the IC90 in series [2] was determined as 1000 nM.
In turn, `CCC[C@]1(CCc2ccccc2)CC(=O)C([C@@H](CC)c2cccc(NS(=O)(=O)c3cn(C)cn3)c2)=C(O)O1` (stereo in doubt; Vd) [listing 2 of 2 here] had a half-inhibitory concentration (IC50) in series [3] of more than 1000 nM. The compound also had a Ki in series [1] of 0.03 nM.
The term bioavailability denotes dose-corrected exposure relative to a reference, in per cent. Read a high bioavailability as good availability. As a reminder, the half-life is how long it takes for the measured level to halve. Turning to `CCC[C@@]1(CCc2ccccc2)CC(O)=C([C@H](CC)c2cccc(NS(=O)(=O)c3ccc(C(F)(F)F)cn3)c2)C(=O)O1`, the Vd in series [4] turned out to be 0.51 L/kg. The inhibition constant (Ki) at Cathepsin E was 9000 nM; on Cathepsin D, 15000 nM; in [6], less than 1 nM; on Pepsin A, 2000 nM. Further, the bioavailability in [5] came out at 30%. Moreover, the half-life in the series “in vivo” is 5.4 h. Further, the clearance in series [7] was 2.83 mL/min/kg. The compound further gave a 90% effect concentration (IC90) in [8] of 150 nM.
Regarding `CCC[C@]1(CCc2ccccc2)CC(=O)C([C@@H](CC)c2cccc(NS(=O)(=O)c3cn(C)cn3)c2)=C(O)O1` (stereo in doubt; Vc) [listing 2 of 2 here], the IC50 in series [3] is more than 1000 nM. This compound gave an inhibition constant Ki in [1] of 1 nM.
Compound `CCC[C@@]1(CCc2ccccc2)CC(=O)C([C@@H](CC)c2cccc(NS(=O)(=O)c3ccc(C(F)(F)F)cn3)c2)=C(O)O1` (stereo in doubt; form 2) [listing 1 of 2 here] returned a Ki in series [1] of 0.032 nM.
In series [2], `CCC[C@]1(CCc2ccccc2)CC(=O)C([C@@H](CC)c2cccc(NS(=O)(=O)c3cn(C)cn3)c2)=C(O)O1` (stereo in doubt; Vb) [listing 2 of 2 here] displayed an IC90 of 560 nM.
`CCCC1(CCc2ccccc2)CC(=O)C(C(CC)c2cccc(NS(=O)(=O)c3ccc(C#N)cc3)c2)=C(O)O1` (configuration not stated) gave a Ki in series [1] of 8 nM. In series [2], this compound returned a 90% effect concentration (IC90) of 4200 nM.
On to `CCCC1(CCc2ccccc2)CC(=O)C(C(CC)c2cccc(NS(=O)(=O)c3cn(C)cn3)c2)=C(O)O1` (configuration not stated), for which the 90% effect level in [9] (IC90) was put at 900 nM. Further, in series [6], the midpoint of inhibition, the IC50, lay at 500 nM and the affinity, expressed as Ki, was 1 nM.
As for `CCC[C@@]1(CCc2ccccc2)CC(=O)C([C@@H](CC)c2cccc(NS(=O)(=O)c3ccc(C(F)(F)F)cn3)c2)=C(O)O1` (stereo in doubt; form 2) [listing 2 of 2 here], in series [2], the 90% effect concentration (IC90) turned out to be 1800 nM.
For `CCC[C@@]1(CCc2ccccc2)CC(=O)C([C@@H](CC)c2cccc(NS(=O)(=O)c3ccc(C#N)cn3)c2)=C(O)O1`, in series [3], half-maximal inhibition (IC50) required 110 nM. In [1], the affinity corresponds to a Ki of 0.04 nM. The same compound gave an IC90 in series [2] of 890 nM.
On to `CCCC1(CCc2ccccc2)CC(=O)C(C(CC)c2cccc(NS(=O)(=O)c3ccc(F)cc3)c2)=C(O)O1` (configuration not stated), for which, in series [1], the inhibition constant (Ki) is 6 nM. In series [2], this compound gave an IC90 of 4300 nM.
